Results reported in ChEMBL document CHEMBL1138158, “Synthesis, pharmacology, and structure-activity relationships of novel imidazolones and pyrrolones as modulators of GABAA receptors” (J Med Chem, 2006).

Assays:
[1] = Partition coefficient of the compound, log P; format: physicochemical; details: octanol/water
In short: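 Experimental 1-octanol/water partition coefficient.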

[2] = biological target: GABA-A receptor; anion channel (Rattus norvegicus) (UniProt O09028+P15431+P18506+P18508+P19969+P20236+P23574+P23576+P28471+P28473+P30191+P62813+P63079+P63138+Q91ZM7+Q9ES14); assay: Inhibition of Wistar rat benzodiazepine receptor at 2 uM; format: protein-complex assay
[3] = test system: Mus musculus; assay: Anxiolytic activity in NMRI BR mice after ip administration by PTZ test; format: functional
In short: (§1)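 Male mice (NMRI BR at elbion, three per dose; CF-1 at NIH, up to five) given compound or vehicle i.p. at 30, 100, 300 mg/kg, 30 min and 4 h pretreatment. PTZ 85 mg/kg s.c. into neck, then 30 min observation for first generalized clonic seizure with loss of righting reflex.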

[4] = test system: Mus musculus; assay: Neurotoxicological activity in NMRI BR mice after ip administration by rotarod test; format: functional
In short: (§2)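 Male mice (CF-1 at NIH; NMRI BR at elbion), trained beforehand, dosed i.p. Motor impairment was defined as failure to stay on a rod (6 rpm, 0.9 cm diameter) for 1 min in at least one of three trials. The same animals were tested at several times (≥3 doses, n = 8/group). TD50 at peak time by probit analysis.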

[5] = test system: Rattus norvegicus; assay: Anxiolytic activity in rat after oral administration by PTZ test; format: functional
In short: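 Rats dosed orally. PTZ 70 mg/kg given s.c., then 30 min observation for first generalized clonic seizure with loss of righting reflex. Protection was measured at several pretreatment times (n = 3-4), and the peak time was used for the dose-response.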

[6] = test system: Rattus norvegicus; assay: Anxiolytic activity in rat after oral administration by vogel conflict test; format: functional; details: read-out: MED
In short: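 Modified Vogel conflict test in rats after oral dosing. Water-deprived 24 h, trained to drink 5.0% glucose for 5 min, deprived a further 24 h. The 210 s test session had 30 s unpunished drinking, then 180 s with mild shock on touching the drinking tube. Punished and unpunished licks counted. Minimal effective dose reported.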

[7] = test system: Rattus norvegicus; assay: Neurotoxicological activity in rat after oral administration by rotarod test; format: functional
In short: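 Trained male rats dosed orally. Motor impairment was defined as failure to stay on a rod (8 rpm, 6 cm diameter) for 1 min in at least one of three trials. The same animals were tested at several time points (≥3 dose groups, n = 8/group). TD50 at time of peak neurotoxicity by probit analysis.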

[8] = test system: Mus musculus; assay: Neurotoxicological activity in CF1 mice after ip administration by rotarod test; format: functional; in short: as §2
[9] = biological target: GABA-A receptor; anion channel; assay: Binding affinity to Wistar rat benzodiazepine receptor; format: protein-complex assay
In short: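 Rat (male Wistar, 180-200 g) whole-brain membranes without cerebellum in 0.05 M Tris/HCl pH 7.7. Bound ligand separated on filters and counted by scintillation. IC50 from 6-10 concentrations, Ki by Cheng-Prusoff, at least four repeats averaged.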

[10] = test system: Cynomolgus monkey; assay: Plasma concentration in cynomolgus monkey at 5 mg/kg, po; format: ADME, organism-based, Macaca fascicularis; set-up: dose 5 mg/kg, route oral; details: in vivo
[11] = test system: Mus musculus; assay: Anxiolytic activity in CF1 mice after ip administration by PTZ test; format: functional; in short: as §1
[12] = test system: Cynomolgus monkey; assay: Plasma concentration in cynomolgus monkey at 30 mg/kg, po; format: ADME, organism-based, Macaca fascicularis; set-up: dose 30 mg/kg, route oral; details: in vivo

Row | SMILES | logP [1] | inhibition [2] [%] | ED50 [3] [mg/kg] | TD50 [4] [mg/kg] | ED50 [5] [mg/kg] | minimal effective dose [6] [mg/kg] | TD50 [7] [mg/kg] | TD50 [8] [mg/kg] | Ki [9] [µM] | concentration [10] [nM] | ED50 [11] [mg/kg] | concentration [12] [µM]
1 | O=C1C=C(c2ccc(Cl)cc2)C(=O)N1c1ccc(Cl)cc1 | 3 | < 20 | > 300 | > 300 |  |  |  |  |  |  |  | 
2 | CN1C(=O)CN=C(c2ccccc2)c2cc(Cl)ccc21 [DIAZEPAM] |  |  | 0.4 | 2 | 6.3 | 1 | 13 |  |  |  |  | 
3 | O=C1C=C(N2CCOCC2)CN1c1ccc(Cl)cc1 | 1.9 |  | 10.9 | 97 |  | 10 | > 500 | 60.9 | 0.141 |  |  | 
4 | Clc1ccc(-c2cnn(-c3ccccn3)c2)cc1 | 4.3 |  | > 300 | > 300 |  |  |  |  |  |  |  | 
5 | CN(C1=NC(=O)N(c2ccc(Cl)cc2)C1)C1CCCCC1 | 2.7 |  | > 300 | > 300 |  |  |  |  |  |  |  | 
6 | O=c1cc(-c2ccccc2)on1-c1ccc(Cl)cc1 | 4.1 |  | 253 | < 300 |  |  |  |  |  |  |  | 
7 | Clc1ccc(-n2cnc(-c3ccccc3)c2)cc1 | 3.7 |  | > 300 | > 300 |  |  |  |  | 3.29 |  |  | 
8 | O=C1C2C=Nc3ccccc3C2=NN1c1ccc(Cl)cc1 (configuration not stated) [CGS-9896] |  |  | 1.36 | 302 | 2.7 | 0.3 | > 500 |  | 0.0024 | 27 |  | 
9 | O=C1N=C(N2CCOCC2)CN1c1ccc(F)cc1 |  | < 20 |  |  | 34.1 |  | > 60 | > 500 |  |  | 35 | 
10 | O=C1C=C(N2CCOCC2)C(=O)N1c1ccc(Cl)cc1 | 2.3 |  | 120 | > 300 |  |  |  |  | 8.88 |  |  | 
11 | CN(C)C1=NC(=O)N(c2ccc(Cl)cc2)C1 | 1.6 | < 20 | > 300 | > 300 |  |  |  |  |  |  |  | 
12 | CN1CCN(C2=NC(=O)N(c3ccc(Cl)cc3)C2)CC1 | 2.2 | < 20 | > 300 | > 100 |  |  |  |  |  |  |  | 
13 | O=C1N=C(N2CCOCC2)CN1c1ccc(I)cc1 | 1.7 |  |  |  | 50 |  | > 50 | > 300 |  |  | 43 | 
14 | O=C1C=C(N2CCOCC2)C(=O)N1c1ccc(F)cc1 | 1.5 | < 20 | 128 | > 100 |  |  |  |  |  |  |  | 
15 | COC1(OC)C(N2CCOCC2)=NC(=O)N1c1ccc(Cl)cc1 | 1.7 | < 20 | > 100 | > 30 |  |  |  |  |  |  |  | 
16 | O=C1N=C(N2CCOCC2)CN1Cc1ccccc1 | 0.5 | < 20 | > 300 | > 300 |  |  |  |  |  |  |  | 
17 | O=C1N=C(N2CCOCC2)CN1c1cccc(Cl)c1 | 1.3 | < 20 | > 300 | > 300 |  |  |  |  |  |  |  | 
18 | O=c1cc(-c2ccccc2)[nH]n1-c1ccc(Cl)cc1 | 2.6 | < 20 | > 300 | > 300 |  |  |  |  |  |  |  | 
19 | O=C1N=C(N2CCCCCCC2)CN1c1ccc(Cl)cc1 | 2.7 |  | > 300 | > 300 |  |  |  |  |  |  |  | 

Row | SMILES | logP [1] | inhibition [2] [%] | ED50 [3] [mg/kg] | TD50 [4] [mg/kg] | ED50 [5] [mg/kg] | minimal effective dose [6] [mg/kg] | TD50 [7] [mg/kg] | TD50 [8] [mg/kg] | Ki [9] [µM] | concentration [10] [nM] | ED50 [11] [mg/kg] | concentration [12] [µM]
20 | Clc1ccc(-c2noc(N3CCOCC3)n2)cc1 | 3.1 |  | > 300 | > 300 |  |  |  |  | 26.1 |  |  | 
21 | O=C1N=C(N2CCOCC2)CN1c1ccc(Cl)c(Cl)c1 | 1.9 | < 20 | > 300 | > 300 |  |  |  |  |  |  |  | 
22 | Cc1cccc(N2CC(N3CCOCC3)=CC2=O)c1 | 1.5 |  | 62.3 | < 100 |  |  |  |  | 4.45 |  |  | 
23 | O=C1C=C(N2CCOCC2)CN1c1ccc(F)cc1 |  |  | 337 | > 300 |  |  |  |  | 0.494 |  |  | 
24 | O=C1N=C(N2CCOCC2)CN1c1ccc(Br)cc1 | 1.4 |  | 21.8 | 345 | 27.7 | 100 | 473 |  | 3.06 |  |  | 
25 | O=C1N=C(N2CCOCC2)CN1Cc1c(Cl)cccc1Cl | 1.3 |  | > 300 | > 300 |  |  |  |  |  |  |  | 
26 | O=C1C=C(N2CCOCC2)CN1c1ccc(F)c(Cl)c1 | 2.2 |  | 22.3 | < 100 |  |  |  |  | 2.05 |  |  | 
27 | O=C1C=C(N2CCCC2)C(=O)N1c1ccc(F)cc1 | 2.3 | < 20 | > 200 | > 300 |  |  |  |  |  |  |  | 
28 | O=C1N=C(N2CCCC2)CN1c1ccc(Cl)cc1 | 2 |  | > 300 | > 300 | 14.2 | 3 | > 500 |  | 4.29 |  |  | 
29 | O=C1N=C(N2CCOCC2)CN1Cc1ccccc1Cl | 1 |  | > 300 | > 300 |  |  |  |  |  |  |  | 
30 | O=C1C=C(N2CCCC2)CN1c1ccc(Cl)cc1 |  |  | > 300 | > 300 | > 200 |  |  |  | 0.067 |  |  | 
31 | CC(c1ccccc1)N1CC(N2CCOCC2)=NC1=O (configuration not stated) | 0.8 |  | > 300 | > 100 |  |  |  |  |  |  |  | 
32 | O=C1C=C(N2CCCC2)C(=O)N1c1ccc(Cl)cc1 | 3 |  | > 300 | > 300 |  |  |  |  | 3.26 |  |  | 
33 | O=C1N=C(N2CCOCC2)CN1c1ccc(Cl)cc1 [IMEPITOIN] | 1.5 |  |  | 75.6 |  | 3 | 998 | 176 | 4.35 |  | 17.2 | 39
34 | O=C1N=C(N2CCCCCC2)CN1c1ccc(Cl)cc1 |  |  | > 300 | > 300 |  |  |  |  | 11.6 |  |  | 
35 | O=c1oc(-c2ccccc2)nn1-c1ccc(Cl)cc1 | 2.6 | < 20 | > 300 | > 300 |  |  |  |  |  |  |  | 
36 | Cc1ccc(N2CC(N3CCOCC3)=CC2=O)cc1 | 1.4 |  | 89.3 | 100 |  |  |  |  | 0.344 |  |  | 
37 | O=C1N=C(N2CCOCC2)CN1c1ccccc1 | 0.6 |  | 121 | > 300 |  |  |  |  | 6.28 |  |  | 
38 | O=C1C=C(N2CCCCCC2)CN1c1ccc(Cl)cc1 | 3.4 |  | 234 | > 100 |  |  |  |  | 0.44 |  |  | 
